From ChEMBL document CHEMBL5705905, “Pharmacological targeting of kinases MST1 and MST2 augments tissue repair and regeneration” (Sci Transl Med, 2016)
Active and inactive are the calls of the source. No cut-off for these calls is given here.

Experiments:
[1] = target: Serine/threonine-protein kinase Nek1 (Homo sapiens) (UniProt Q96PY6); assay: Inhibition of NEK1 (unknown origin) assessed as remaining activity at 1 uM by Kinome scan method relative to control
[2] = target: Mitogen-activated protein kinase kinase kinase kinase 1 (Homo sapiens) (UniProt Q92918); assay: Inhibition of HPK1 (unknown origin) assessed as remaining activity at 1 uM by Kinome scan method relative to control
[3] = target: Ephrin type-B receptor 2 (Homo sapiens) (UniProt P29323); assay: Inhibition of EPHB2 (unknown origin) assessed as remaining activity at 1 uM by Kinome scan method relative to control
[4] = target: Serine/threonine-protein kinase Nek2 (Homo sapiens) (UniProt P51955); assay: Inhibition of NEK2 (unknown origin) assessed as remaining activity at 1 uM by Kinome scan method relative to control
[5] = target: Mitogen-activated protein kinase kinase kinase kinase 2 (Homo sapiens) (UniProt Q12851); assay: Inhibition of MAP4K2 (unknown origin) assessed as remaining activity at 1 uM by Kinome scan method relative to control
Homo sapiens = species on record: Homo sapiens; assay: Inhibition of recombinant His-tagged full-length MST1 Y101F mutant (unknown origin) expressing in Escherichia coli assessed as GST-tagged MOB1 phosphorylation level at 0.01 to 1 uM incubated for 15 min by immunoblot analysis; details: dose 0.01-1 µM
[6] = target: Serine/threonine-protein kinase 3 (Homo sapiens, UniProt Q13188, D109A/Y101F)
[7] = target: Tyrosine-protein kinase Blk (Homo sapiens) (UniProt P51451); assay: Inhibition of BLK (unknown origin) assessed as remaining activity at 1 uM by Kinome scan method relative to control
Procedure, shortened: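 Active-site-dependent competition-binding (KINOMEscan) panel of 468 kinases, test compound at 1 μM (from a 10 mM DMSO stock). Read-out is ctrl% = (test signal − positive control signal)/(negative control signal − positive control signal) × 100. DMSO is the negative control (100%) and a control compound is the positive control (0%). Lower ctrl% means tighter binding.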

[8] = target: Ephrin type-A receptor 7 (Homo sapiens) (UniProt Q15375); assay: Inhibition of EPHA7 (unknown origin) assessed as remaining activity at 1 uM by Kinome scan method relative to control
Mus musculus [9] = assay: Protection against CCl4-induced mouse assessed as low dead cells at 1 mg/kg, ip administration daily for 10 days by TUNEL staining; assay type: functional, organism-based; details: Liver, time 10.0 day
[10] = system: Tyrosine-protein kinase ABL1 (Homo sapiens), P00519 [F317L]; assay: Inhibition of phosphorylated ABL1 F317L mutant (unknown origin) assessed as remaining activity at 1 uM by Kinome scan method relative to control
[11] = target: Non-receptor tyrosine-protein kinase TYK2 (Homo sapiens, UniProt P29597); assay: Binding affinity to TYK2 JH1domain-catalytic (unknown origin) assessed as dissociation constant
[12] = target: Mitogen-activated protein kinase 10 (Homo sapiens) (UniProt P53779); assay: Inhibition of JNK3 (unknown origin) assessed as remaining activity at 1 uM by Kinome scan method relative to control
Mus musculus [13] = assay: In vivo inhibition of MST1/2 in wild-type Mst1fl/fl Mst2fl/fl mouse assessed as decrease in YAP phosphorylation level at 1 mg/kg, ip administrated daily for 7 days by immunoblot analysis; assay type: functional, organism-based; details: Liver, time 7.0 day
[14] = target: Ribosomal protein S6 kinase alpha-5 (Homo sapiens) (UniProt O75582); assay: Inhibition of N-terminal kinase domain RPS6KA5 (unknown origin) assessed as remaining activity at 1 uM by Kinome scan method relative to control
[15] = target: Mitogen-activated protein kinase kinase kinase 4 (Homo sapiens) (UniProt Q9Y6R4); assay: Inhibition of MAP3K4 (unknown origin) assessed as remaining activity at 1 uM by Kinome scan method relative to control
[16] = target: Dual specificity protein kinase CLK3 (Homo sapiens) (UniProt P49761); assay: Inhibition of CLK3 (unknown origin) assessed as remaining activity at 1 uM by Kinome scan method relative to control
Procedure, shortened: (§1)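 Active-site-dependent competition-binding profiling (KINOMEscan) at 1 μM against a 468-kinase panel; compound supplied from a 10 mM DMSO stock. Read-out is ctrl% = (test signal − positive control signal)/(negative control signal − positive control signal) × 100. DMSO is the negative control (100%) and a control compound the positive control (0%). Lower ctrl% means tighter binding.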

Mus musculus [17] = assay: Protection against duct ligation-induced mouse assessed as low level in collagen deposition at 1 mg/kg, ip administration daily for 10 days by Sirius Red staining; assay type: functional, organism-based; details: Liver, time 10.0 day
[18] = target: CDK4/Cyclin D3 (Homo sapiens) (UniProt P11802+P30281); assay: Inhibition of CDK4/cyclinD3 (unknown origin) assessed as remaining activity at 1 uM by Kinome scan method relative to control; assay type: protein-complex assay; procedure, shortened: as §1
[19] = target: Mitogen-activated protein kinase 12 (Homo sapiens) (UniProt P53778); assay: Inhibition of P38gamma (unknown origin) assessed as remaining activity at 1 uM by Kinome scan method relative to control
[20] = target: NT-3 growth factor receptor (Homo sapiens) (UniProt Q16288); assay: Inhibition of TRKC (unknown origin) assessed as remaining activity at 1 uM by Kinome scan method relative to control
[21] = target: MAP kinase-activated protein kinase 5 (Homo sapiens) (UniProt Q8IW41); assay: Inhibition of MAPKAPK5 (unknown origin) assessed as remaining activity at 1 uM by Kinome scan method relative to control
[22] = target: Serine/threonine-protein kinase TAO3 (Homo sapiens, UniProt Q9H2K8); assay: Binding affinity to TAOK3 (unknown origin) assessed as dissociation constant
[23] = target: Serine/threonine-protein kinase Nek4 (Homo sapiens) (UniProt P51957); assay: Inhibition of NEK4 (unknown origin) assessed as remaining activity at 1 uM by Kinome scan method relative to control
[24] = target: Mitogen-activated protein kinase kinase kinase 13 (Homo sapiens) (UniProt O43283); assay: Inhibition of LZK (unknown origin) assessed as remaining activity at 1 uM by Kinome scan method relative to control
[25] = target: Serine/threonine-protein kinase DCLK1 (Homo sapiens) (UniProt O15075); assay: Inhibition of DCAMKL1 (unknown origin) assessed as remaining activity at 1 uM by Kinome scan method relative to control
Procedure, shortened: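 Active-site-dependent competition-binding assay (KINOMEscan) across a 468-kinase panel, with the inhibitor tested at 1 μM from a 10 mM DMSO stock. Read-out is ctrl% = (test signal − positive control)/(negative control − positive control) × 100. DMSO is the negative control (100%) and a control compound the positive control (0%). Lower ctrl% means tighter binding.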

[26] = system: Proto-oncogene tyrosine-protein kinase receptor Ret (Homo sapiens), P07949 [V804L]; assay: Inhibition of RET V804L (unknown origin) assessed as remaining activity at 1 uM by Kinome scan method relative to control
[27] = target: Fibroblast growth factor receptor 3 (Homo sapiens) (UniProt P22607); assay: Inhibition of FGFR3 (unknown origin) assessed as remaining activity at 1 uM by Kinome scan method relative to control

Sequence of Mitogen-activated protein kinase kinase kinase kinase 2 (Homo sapiens) (Q12851 whole entry): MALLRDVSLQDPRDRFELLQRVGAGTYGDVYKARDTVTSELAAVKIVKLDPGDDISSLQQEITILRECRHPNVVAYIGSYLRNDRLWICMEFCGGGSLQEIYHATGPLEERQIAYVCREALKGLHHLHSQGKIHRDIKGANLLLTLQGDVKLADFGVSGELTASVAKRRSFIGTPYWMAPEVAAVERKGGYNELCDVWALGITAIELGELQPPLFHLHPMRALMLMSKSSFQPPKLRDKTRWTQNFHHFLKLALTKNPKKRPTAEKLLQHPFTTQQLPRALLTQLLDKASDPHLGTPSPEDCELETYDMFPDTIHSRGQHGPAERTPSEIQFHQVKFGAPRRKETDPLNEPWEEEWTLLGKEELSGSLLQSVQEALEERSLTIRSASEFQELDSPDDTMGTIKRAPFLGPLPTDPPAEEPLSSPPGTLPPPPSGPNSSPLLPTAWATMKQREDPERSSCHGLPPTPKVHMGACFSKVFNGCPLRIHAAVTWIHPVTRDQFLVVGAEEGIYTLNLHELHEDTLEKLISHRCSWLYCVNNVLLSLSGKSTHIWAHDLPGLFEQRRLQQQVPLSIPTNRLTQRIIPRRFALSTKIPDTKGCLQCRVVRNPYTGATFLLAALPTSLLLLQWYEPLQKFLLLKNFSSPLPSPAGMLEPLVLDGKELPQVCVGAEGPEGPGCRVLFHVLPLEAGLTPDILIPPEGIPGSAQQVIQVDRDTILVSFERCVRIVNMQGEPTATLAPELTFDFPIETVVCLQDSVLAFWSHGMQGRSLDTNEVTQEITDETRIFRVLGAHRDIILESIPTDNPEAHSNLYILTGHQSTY
Sequence of Serine/threonine-protein kinase 3 (Q13188 whole entry Y101F/D109A): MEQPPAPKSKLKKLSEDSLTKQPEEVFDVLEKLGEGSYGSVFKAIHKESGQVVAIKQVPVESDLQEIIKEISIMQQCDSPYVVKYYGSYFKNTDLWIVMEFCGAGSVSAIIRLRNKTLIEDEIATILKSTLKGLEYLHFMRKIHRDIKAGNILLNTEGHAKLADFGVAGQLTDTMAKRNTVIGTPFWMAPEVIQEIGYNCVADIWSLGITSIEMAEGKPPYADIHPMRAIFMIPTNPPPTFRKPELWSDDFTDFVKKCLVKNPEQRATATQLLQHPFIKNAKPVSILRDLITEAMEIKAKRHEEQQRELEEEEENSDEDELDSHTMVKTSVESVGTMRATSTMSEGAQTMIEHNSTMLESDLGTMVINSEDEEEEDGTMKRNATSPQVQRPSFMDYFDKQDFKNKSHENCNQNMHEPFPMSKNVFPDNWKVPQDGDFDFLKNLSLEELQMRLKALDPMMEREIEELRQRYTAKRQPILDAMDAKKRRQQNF
Sequence of Ribosomal protein S6 kinase alpha-5 (Homo sapiens) (O75582 whole entry, looked up, the tested form may be a part): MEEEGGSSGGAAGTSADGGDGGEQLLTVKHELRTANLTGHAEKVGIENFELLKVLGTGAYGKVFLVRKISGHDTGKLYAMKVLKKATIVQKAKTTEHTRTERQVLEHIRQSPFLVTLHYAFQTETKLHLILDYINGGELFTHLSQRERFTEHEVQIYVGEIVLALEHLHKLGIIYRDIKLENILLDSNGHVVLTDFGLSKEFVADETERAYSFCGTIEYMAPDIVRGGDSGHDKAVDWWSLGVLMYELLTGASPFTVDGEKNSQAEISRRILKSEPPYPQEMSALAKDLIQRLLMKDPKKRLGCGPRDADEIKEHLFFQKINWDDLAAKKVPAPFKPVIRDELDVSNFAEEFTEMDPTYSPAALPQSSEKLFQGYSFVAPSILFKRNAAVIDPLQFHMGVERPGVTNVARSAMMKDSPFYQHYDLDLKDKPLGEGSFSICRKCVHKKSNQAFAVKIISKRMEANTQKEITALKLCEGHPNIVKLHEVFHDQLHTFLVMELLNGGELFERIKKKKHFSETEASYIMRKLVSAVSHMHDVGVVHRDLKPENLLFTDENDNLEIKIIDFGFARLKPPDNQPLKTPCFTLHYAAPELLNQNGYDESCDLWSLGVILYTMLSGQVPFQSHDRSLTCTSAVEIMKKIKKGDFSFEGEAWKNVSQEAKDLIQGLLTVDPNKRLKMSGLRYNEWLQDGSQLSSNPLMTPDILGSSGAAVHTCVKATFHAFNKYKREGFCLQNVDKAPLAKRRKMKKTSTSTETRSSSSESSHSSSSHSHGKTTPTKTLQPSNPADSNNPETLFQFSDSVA
Sequence of Proto-oncogene tyrosine-protein kinase receptor Ret (Homo sapiens), P07949 [V804L] (P07949 whole entry V804L): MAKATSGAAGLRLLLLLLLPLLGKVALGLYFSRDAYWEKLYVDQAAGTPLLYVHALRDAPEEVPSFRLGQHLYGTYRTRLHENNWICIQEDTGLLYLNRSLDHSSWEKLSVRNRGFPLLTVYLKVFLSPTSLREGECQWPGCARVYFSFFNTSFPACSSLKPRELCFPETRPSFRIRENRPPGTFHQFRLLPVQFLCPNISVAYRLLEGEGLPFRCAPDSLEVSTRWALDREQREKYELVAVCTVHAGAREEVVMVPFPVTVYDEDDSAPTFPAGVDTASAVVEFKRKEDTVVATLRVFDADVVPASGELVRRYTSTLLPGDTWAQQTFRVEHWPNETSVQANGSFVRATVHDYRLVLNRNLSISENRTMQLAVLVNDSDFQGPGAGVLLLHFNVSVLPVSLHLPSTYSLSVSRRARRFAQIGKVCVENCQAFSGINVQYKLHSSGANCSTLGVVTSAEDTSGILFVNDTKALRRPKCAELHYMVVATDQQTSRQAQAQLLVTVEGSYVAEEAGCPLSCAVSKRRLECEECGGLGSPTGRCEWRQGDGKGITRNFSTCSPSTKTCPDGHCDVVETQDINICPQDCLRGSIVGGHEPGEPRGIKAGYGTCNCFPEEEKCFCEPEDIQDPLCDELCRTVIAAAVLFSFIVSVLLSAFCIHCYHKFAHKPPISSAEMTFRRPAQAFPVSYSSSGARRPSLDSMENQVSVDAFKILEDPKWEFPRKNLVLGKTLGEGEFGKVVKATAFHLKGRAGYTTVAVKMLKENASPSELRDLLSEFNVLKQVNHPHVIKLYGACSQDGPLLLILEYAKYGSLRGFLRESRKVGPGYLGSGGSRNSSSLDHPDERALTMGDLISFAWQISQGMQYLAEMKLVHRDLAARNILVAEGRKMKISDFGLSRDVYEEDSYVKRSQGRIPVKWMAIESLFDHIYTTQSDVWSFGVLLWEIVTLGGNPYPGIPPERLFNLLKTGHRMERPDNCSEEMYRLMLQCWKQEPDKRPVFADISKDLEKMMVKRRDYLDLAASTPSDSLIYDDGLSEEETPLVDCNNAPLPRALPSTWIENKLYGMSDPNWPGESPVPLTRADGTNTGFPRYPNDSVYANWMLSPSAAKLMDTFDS
Sequence of Mitogen-activated protein kinase kinase kinase kinase 1 (Homo sapiens) (Q92918 whole entry, looked up): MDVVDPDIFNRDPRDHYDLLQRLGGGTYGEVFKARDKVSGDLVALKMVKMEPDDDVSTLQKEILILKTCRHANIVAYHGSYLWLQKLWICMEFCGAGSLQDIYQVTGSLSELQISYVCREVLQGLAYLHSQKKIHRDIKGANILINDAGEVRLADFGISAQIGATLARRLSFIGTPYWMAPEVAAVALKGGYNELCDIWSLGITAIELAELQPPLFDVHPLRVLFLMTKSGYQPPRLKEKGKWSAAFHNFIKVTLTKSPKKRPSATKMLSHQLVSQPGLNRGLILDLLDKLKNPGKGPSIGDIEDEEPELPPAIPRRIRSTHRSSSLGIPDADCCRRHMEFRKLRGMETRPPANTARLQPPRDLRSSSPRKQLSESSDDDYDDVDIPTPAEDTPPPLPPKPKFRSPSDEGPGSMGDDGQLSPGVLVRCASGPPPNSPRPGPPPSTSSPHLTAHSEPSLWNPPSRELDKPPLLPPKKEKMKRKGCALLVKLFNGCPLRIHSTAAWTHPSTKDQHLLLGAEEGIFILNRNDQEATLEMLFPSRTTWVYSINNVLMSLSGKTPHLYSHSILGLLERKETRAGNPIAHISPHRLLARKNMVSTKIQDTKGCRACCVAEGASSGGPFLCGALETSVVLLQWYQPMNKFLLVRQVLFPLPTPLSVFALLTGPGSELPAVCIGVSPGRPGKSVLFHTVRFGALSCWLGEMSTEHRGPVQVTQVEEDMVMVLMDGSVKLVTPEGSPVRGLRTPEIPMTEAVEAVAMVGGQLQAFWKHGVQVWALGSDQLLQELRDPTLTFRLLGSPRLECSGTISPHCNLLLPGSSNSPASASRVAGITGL
Sequence of Serine/threonine-protein kinase TAO3 (Q9H2K8 whole entry): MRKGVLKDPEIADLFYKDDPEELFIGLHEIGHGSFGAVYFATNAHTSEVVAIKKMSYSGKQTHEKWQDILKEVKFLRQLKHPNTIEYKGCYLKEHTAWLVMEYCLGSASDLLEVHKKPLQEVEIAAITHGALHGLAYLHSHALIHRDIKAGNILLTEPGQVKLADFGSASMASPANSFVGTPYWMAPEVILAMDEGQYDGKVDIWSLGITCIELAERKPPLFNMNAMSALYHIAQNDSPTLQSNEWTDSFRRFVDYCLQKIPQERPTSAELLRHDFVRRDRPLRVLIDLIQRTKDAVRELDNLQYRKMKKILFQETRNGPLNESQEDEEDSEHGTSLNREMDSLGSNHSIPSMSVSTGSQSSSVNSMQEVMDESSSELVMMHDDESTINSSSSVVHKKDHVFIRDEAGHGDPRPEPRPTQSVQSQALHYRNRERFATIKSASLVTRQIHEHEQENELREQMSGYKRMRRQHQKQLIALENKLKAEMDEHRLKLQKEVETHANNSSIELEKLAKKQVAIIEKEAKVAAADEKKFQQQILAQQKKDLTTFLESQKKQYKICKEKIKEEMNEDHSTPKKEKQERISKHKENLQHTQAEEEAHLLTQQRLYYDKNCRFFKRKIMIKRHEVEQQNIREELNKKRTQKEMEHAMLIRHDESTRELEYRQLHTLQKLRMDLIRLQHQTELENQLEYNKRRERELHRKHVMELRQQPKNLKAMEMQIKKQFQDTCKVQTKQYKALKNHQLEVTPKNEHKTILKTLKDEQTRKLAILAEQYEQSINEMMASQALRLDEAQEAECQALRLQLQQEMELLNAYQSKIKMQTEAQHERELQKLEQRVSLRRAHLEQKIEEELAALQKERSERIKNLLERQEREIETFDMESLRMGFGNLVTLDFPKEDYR

Work on CN1C(=O)c2sccc2N(C)c2nc(Nc3ccc(S(N)(=O)=O)cc3)ncc21 yielded an Activity [1] of 95%, an Activity [2] of 79% and an Activity [3] of 100%. The Activity [4] was 59%, the Activity [5] was 77% and the inhibition (Homo sapiens) was “Active”. It also gave an IC50 [6] of 1680 nM, an Activity [7] of 96% and an Activity [8] of 98%. The Activity (Mus musculus [9]) was “Active”, the Activity [10] was 14% and the Kd [11] was 5 nM. The Activity [12] was 82%, the inhibition (Mus musculus [13]) was “Active” and the Activity [14] was 97%. For the same molecule, the Activity [15] was 91%, the Activity [16] was 85% and the Activity (Mus musculus [17]) was “Active”. The Activity [18] was 100%, the Activity [19] was 48% and the Activity [20] was 55%. The Activity [21] was 91%, the Kd [22] was 610 nM and the Activity [23] was 94%. The Activity [24] was 86%, the Activity [25] was 8.3% and the Activity [26] was 78%. For the same molecule, the Activity [27] was 98%.
